Reference: ChEMBL document CHEMBL3352788, “Characterization of selective exosite-binding inhibitors of matrix metalloproteinase 13 that prevent articular cartilage degradation in vitro” (J Med Chem, 2014)

Experiments:
Collagenase 3 [1] = target: T1, Collagenase 3 (Homo sapiens, UniProt P45452); assay: Non-competitive inhibition of full-length recombinant human MMP-13 assessed as fTHP-15 substrate hydrolysis
Liver microsome [2] = assay: Half life in human liver microsomes by LC-MS/MS analysis; type: ADME
Method in brief: (§1)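 Compound at 1 μM with 1 mg/mL liver microsomes in 100 mM potassium phosphate pH 7.4 at 37 °C with shaking. Reaction started with 1 mM NADPH (final). Aliquots were taken at 0, 5, 10, 20, 40 and 60 min and quenched in acetonitrile. Parallel incubations without NADPH were run.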

Cytochrome P450 1A2 = target: T2, Cytochrome P450 1A2 (Homo sapiens, UniProt P05177); assay: Inhibition of CYP1A2 (unknown origin) using tacrin substrate; type: ADME
T2 sequence (P05177 whole entry): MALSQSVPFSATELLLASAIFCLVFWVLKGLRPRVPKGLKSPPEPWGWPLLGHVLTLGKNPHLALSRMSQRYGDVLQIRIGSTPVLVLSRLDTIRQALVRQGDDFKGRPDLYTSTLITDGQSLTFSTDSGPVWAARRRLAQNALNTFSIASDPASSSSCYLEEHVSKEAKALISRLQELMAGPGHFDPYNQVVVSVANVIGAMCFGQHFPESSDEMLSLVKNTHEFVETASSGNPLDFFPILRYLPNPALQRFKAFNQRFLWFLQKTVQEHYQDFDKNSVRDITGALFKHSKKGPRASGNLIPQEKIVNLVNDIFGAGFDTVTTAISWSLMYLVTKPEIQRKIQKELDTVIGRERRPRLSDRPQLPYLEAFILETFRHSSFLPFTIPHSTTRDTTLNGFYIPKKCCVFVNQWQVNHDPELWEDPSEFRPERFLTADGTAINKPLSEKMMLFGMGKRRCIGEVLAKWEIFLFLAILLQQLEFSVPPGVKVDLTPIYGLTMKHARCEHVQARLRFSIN
Method in brief: (§2)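 Human liver microsomes with probe substrate and an NADPH-regenerating system in 0.1 M potassium phosphate pH 7.4 at 37 °C, run in duplicate. Inhibitor at 0–20 μM (0–2.5 μM for one compound), eight concentrations. Reactions were stopped with acetonitrile/formic acid containing isotope-labelled internal standard, and metabolite area ratios were compared with and without inhibitor. IC50 was taken by linear interpolation between bracketing concentrations.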

Cytochrome P450 2B6 = target: T3, Cytochrome P450 2B6 (Homo sapiens, UniProt P20813); assay: Inhibition of CYP2B6 (unknown origin) using bupropion substrate; type: ADME; method in brief: as §2
T3 sequence (P20813 whole entry): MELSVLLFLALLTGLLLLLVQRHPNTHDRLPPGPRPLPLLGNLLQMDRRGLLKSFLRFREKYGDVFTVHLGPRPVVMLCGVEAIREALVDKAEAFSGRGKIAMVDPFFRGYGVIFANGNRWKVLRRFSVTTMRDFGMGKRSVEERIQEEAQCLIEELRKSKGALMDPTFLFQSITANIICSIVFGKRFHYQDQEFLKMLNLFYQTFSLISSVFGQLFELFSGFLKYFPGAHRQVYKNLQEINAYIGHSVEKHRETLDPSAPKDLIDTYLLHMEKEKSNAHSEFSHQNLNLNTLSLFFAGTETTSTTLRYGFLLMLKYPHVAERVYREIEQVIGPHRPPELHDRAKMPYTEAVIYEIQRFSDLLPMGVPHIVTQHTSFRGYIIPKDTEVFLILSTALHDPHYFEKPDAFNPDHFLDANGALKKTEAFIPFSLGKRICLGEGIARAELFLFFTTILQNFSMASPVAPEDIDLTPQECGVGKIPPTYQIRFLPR

Cytochrome P450 2C8 = target: T4, Cytochrome P450 2C8 (Homo sapiens, UniProt P10632); assay: Inhibition of CYP2C8 (unknown origin) using amodiaquine substrate; type: ADME; method in brief: as §2
T4 sequence (P10632 whole entry): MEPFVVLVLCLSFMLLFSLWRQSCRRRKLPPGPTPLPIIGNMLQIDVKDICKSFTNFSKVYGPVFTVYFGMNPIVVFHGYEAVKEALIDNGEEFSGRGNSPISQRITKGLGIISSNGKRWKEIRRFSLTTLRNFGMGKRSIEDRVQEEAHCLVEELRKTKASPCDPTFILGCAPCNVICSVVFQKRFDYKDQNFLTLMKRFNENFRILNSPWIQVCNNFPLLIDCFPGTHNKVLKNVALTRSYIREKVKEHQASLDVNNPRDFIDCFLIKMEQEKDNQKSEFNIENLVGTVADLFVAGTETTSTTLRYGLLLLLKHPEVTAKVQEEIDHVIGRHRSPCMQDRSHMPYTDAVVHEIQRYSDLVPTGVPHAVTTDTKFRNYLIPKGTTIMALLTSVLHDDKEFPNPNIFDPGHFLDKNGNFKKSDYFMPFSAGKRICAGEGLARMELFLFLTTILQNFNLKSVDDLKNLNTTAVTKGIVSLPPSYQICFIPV

Cytochrome P450 2C9 = Cytochrome P450 2C9 (Homo sapiens, UniProt P11712); assay: Inhibition of CYP2C9 (unknown origin) using diclofenac substrate; type: ADME; method in brief: as §2
Cytochrome P450 2C9, sequence (P11712 whole entry): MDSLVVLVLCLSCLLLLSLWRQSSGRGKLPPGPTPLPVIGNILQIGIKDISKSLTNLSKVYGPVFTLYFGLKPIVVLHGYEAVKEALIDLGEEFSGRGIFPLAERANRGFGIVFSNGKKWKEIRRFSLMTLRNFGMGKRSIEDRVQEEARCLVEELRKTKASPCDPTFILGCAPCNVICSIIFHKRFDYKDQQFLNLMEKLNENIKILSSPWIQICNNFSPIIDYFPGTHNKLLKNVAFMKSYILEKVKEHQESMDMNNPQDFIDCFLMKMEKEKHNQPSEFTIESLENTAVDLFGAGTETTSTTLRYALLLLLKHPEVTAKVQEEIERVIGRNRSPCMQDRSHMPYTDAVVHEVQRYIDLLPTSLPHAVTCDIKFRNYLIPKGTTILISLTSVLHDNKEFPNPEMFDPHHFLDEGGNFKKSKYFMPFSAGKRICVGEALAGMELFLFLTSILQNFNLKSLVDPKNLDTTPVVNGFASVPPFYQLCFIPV

Cytochrome P450 2C19 = Cytochrome P450 2C19 (Homo sapiens, UniProt P33261); assay: Inhibition of CYP2C19 (unknown origin) using (S)-mephentoin substrate; type: ADME; method in brief: as §2
Cytochrome P450 2C19, sequence (P33261 whole entry): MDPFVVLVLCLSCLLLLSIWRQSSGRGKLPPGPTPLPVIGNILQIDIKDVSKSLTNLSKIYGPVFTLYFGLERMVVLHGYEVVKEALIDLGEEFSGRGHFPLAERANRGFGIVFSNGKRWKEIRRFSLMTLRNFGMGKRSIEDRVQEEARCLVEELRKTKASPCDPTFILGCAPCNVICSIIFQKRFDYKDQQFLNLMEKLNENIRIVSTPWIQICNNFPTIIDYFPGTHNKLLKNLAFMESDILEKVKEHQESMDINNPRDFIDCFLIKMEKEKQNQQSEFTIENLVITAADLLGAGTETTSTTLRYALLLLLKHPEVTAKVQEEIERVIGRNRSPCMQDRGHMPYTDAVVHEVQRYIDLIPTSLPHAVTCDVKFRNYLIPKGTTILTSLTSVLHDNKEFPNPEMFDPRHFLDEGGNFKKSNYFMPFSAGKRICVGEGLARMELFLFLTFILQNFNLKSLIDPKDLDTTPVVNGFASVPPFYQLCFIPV

Cytochrome P450 2D6 = Cytochrome P450 2D6 (Homo sapiens, UniProt P10635); assay: Inhibition of CYP2D6 (unknown origin) using dextromethophan substrate; type: ADME; method in brief: as §2
Cytochrome P450 2D6, sequence (P10635 whole entry): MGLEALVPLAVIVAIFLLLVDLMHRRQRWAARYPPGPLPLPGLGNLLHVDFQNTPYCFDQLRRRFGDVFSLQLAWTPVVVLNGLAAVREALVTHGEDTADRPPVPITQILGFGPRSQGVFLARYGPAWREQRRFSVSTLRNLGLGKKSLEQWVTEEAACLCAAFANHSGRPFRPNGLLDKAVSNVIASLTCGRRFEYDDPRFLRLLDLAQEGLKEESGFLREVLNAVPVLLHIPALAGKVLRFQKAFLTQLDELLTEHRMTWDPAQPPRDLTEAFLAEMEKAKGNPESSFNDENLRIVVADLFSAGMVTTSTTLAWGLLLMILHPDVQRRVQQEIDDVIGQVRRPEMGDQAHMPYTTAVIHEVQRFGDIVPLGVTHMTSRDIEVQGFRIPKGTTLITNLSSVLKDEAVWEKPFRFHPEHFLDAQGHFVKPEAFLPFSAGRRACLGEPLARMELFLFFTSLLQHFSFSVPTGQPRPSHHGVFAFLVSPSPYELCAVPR

Cytochrome P450 3A4 [3] = target: T5, Cytochrome P450 3A4 (Homo sapiens, UniProt P08684); assay: Inhibition of CYP3A4 (unknown origin) using midazolam substrate; type: ADME
T5 sequence (P08684 whole entry): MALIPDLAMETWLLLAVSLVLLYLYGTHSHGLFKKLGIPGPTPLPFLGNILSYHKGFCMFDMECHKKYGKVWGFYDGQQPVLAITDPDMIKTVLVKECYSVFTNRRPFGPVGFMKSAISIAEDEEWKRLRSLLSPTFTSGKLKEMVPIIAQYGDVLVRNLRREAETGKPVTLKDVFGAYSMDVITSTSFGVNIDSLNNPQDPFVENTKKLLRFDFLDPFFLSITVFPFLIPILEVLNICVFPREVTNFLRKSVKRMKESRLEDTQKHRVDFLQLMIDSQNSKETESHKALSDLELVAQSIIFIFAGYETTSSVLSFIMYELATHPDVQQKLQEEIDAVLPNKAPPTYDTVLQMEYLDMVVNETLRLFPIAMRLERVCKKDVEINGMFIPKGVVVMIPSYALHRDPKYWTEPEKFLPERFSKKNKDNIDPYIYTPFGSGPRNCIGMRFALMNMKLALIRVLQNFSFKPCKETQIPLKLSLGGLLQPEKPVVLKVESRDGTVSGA
Method in brief: (§3)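 Reactions stopped with acetonitrile/0.1% formic acid plus labelled internal standard. Metabolite measured by LC-MS area ratio. IC50 by linear interpolation.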

Cytochrome P450 3A4 [4] = target: T5, Cytochrome P450 3A4; assay: Inhibition of CYP3A4 (unknown origin) using testosterone substrate; type: ADME; method in brief: as §3
Collagenase 3 [5] = target: T1, Collagenase 3; assay: Inhibition of full-length recombinant human MMP-13 assessed as bovine type-2 collagen hydrolysis after 22 hrs by fluorescence assay
Collagenase 3 [6] = target: T1, Collagenase 3; details: 50 uM
Collagenase 3 [7] = target: T1, Collagenase 3; assay: Competitive inhibition of full-length recombinant human MMP-13 assessed as fTHP-15 substrate hydrolysis by Lineweaver-Burke plot analysis
Method in brief: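 Pro-MMP-13 activated with 1 mM APMA for 2 h at 37 °C. Enzyme at 4 nM was incubated with fTHP-15 at 2–25 μM and varying inhibitor in Tris pH 7.5/NaCl/CaCl2/Brij-35 buffer at room temperature. Fluorescence was read at ex 324/em 393 nm, and rates were taken from the linear portion. Mechanism was assigned by a mixed-model nonlinear fit (α parameter) and confirmed by Lineweaver–Burke plots.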

Liver = assay: Half life in mouse liver microsomes by LC-MS/MS analysis; type: ADME; method in brief: as §1
Liver microsome [8] = assay: Half life in rat liver microsomes by LC-MS/MS analysis; type: ADME; method in brief: as §1

Compound: Cc1ccc(CSc2nc3c(c(=O)[nH]2)CCC3)cc1
- IC50 (Collagenase 3 [1]): 2.4 µM
- t1/2 (Liver microsome [2]): 7.3 min
- IC50 (Cytochrome P450 1A2): 3.7 µM
- IC50 (Cytochrome P450 2B6): > 20 µM
- IC50 (Cytochrome P450 2C8): > 20 µM
- IC50 (Cytochrome P450 2C9): 8.8 µM
- IC50 (Cytochrome P450 2C19): 7.9 µM
- IC50 (Cytochrome P450 2D6): > 20 µM
- IC50 (Cytochrome P450 3A4 [3]): > 20 µM
- IC50 (Cytochrome P450 3A4 [4]): > 20 µM
- IC50 (Collagenase 3 [5]): 0.4 µM

Compound: O=C(O)CN(CCN(CC(=O)O)CC(=O)O)CC(=O)O
- inhibition (Collagenase 3 [6]): 70%

Compound: CC(=O)NO
- Kb (Collagenase 3 [7]): 1200 µM

Compound: CCN(CC)CCNC(=O)c1c(C)[nH]c(/C=C2\C(=O)Nc3ccc(F)cc32)c1C [SUNITINIB]
- t1/2 (Liver microsome [2]): 44.1 min
- t1/2 (Liver): 12.3 min
- t1/2 (Liver microsome [8]): 26.5 min
